The structures appear in SMILES notation. Activity calls are given as the source filed them.

Data on 13 compounds can be found in ChEMBL document CHEMBL1671789, “Evaluation of quinazoline analogues as glucocerebrosidase inhibitors with chaperone activity” (J Med Chem, 2011).

Tested on in the first assay: not listed separately
Put plainly: Inhibition of alpha-galactosidase.
On to `Cc1ccc(S(=O)(=O)N2CCC(c3nc(-c4cccs4)nc4ccccc34)CC2)cc1`, for which the result was inactive.
With `Cc1ccc(S(=O)(=O)N2CCN(c3nc(C(N)=O)nc4ccccc34)CC2)cc1`, the result was inactive.
On the same count and under the same terms, with `CCN1CCN(c2nc(-c3cccs3)nc3ccccc23)CC1` the entry was “inactive”.
`Cc1ccc(S(=O)(=O)N2CCN(c3nc(-c4cncnc4)nc4ccccc34)CC2)cc1`: the outcome was inactive.
Same read-out and setting: with `O=S(=O)(c1ccc(Cl)cc1)N1CCN(c2nc(-c3ccc(F)cc3)nc3cc(Cl)ccc23)CC1` the entry was “inactive”.
Consider `Cc1ccc(S(=O)(=O)N2CCN(c3nc(-c4ncccn4)nc4ccccc34)CC2)cc1`, for which the outcome was inactive.
The same measure, in the same setting: the value for `O=S(=O)(c1ccc(F)cc1)N1CCN(c2nc(-c3ccccc3)nc3cc(Cl)ccc23)CC1` was “inactive”; that for `Cc1ccc(S(=O)(=O)N2CCN(c3nc(-c4cccs4)nc4[nH]cnc34)CC2)cc1` was “inactive”; that for `CCCN1CCN(c2nc(-c3cccs3)nc3ccccc23)CC1` was “inactive”.
Same read-out and setting: the value for `O=S(=O)(c1ccccc1)N1CCN(c2nc(-c3ccc(F)cc3)nc3cc(Cl)ccc23)CC1` was “inactive”; that for `O=S(=O)(c1ccc(Cl)cc1)N1CCN(c2nc(-c3cccc(Br)c3)nc3ccccc23)CC1` was “inactive”; that for `O=S(=O)(c1ccc(F)cc1)N1CCN(c2nc(-c3cccs3)nc3cc(Cl)ccc23)CC1` was “inactive”.
Regarding `Cc1ccc(S(=O)(=O)N2CCN(c3nc(-c4ccc(F)cc4)nc4cc(Cl)ccc34)CC2)cc1`, the result was inactive.

Tested on in another assay: not listed separately
Kind of assay: Inhibition of alpha-glucosidase.
For the compound `Cc1ccc(S(=O)(=O)N2CCC(c3nc(-c4cccs4)nc4ccccc34)CC2)cc1`, the result was inactive.
Consider `Cc1ccc(S(=O)(=O)N2CCN(c3nc(C(N)=O)nc4ccccc34)CC2)cc1`, for which the outcome was inactive.
As for `CCN1CCN(c2nc(-c3cccs3)nc3ccccc23)CC1`, the result was inactive.
`Cc1ccc(S(=O)(=O)N2CCN(c3nc(-c4cncnc4)nc4ccccc34)CC2)cc1`: the result was inactive.
With `O=S(=O)(c1ccc(Cl)cc1)N1CCN(c2nc(-c3ccc(F)cc3)nc3cc(Cl)ccc23)CC1`, the result was inactive.
Take `Cc1ccc(S(=O)(=O)N2CCN(c3nc(-c4ncccn4)nc4ccccc34)CC2)cc1`: the result was inactive.
As for `O=S(=O)(c1ccc(F)cc1)N1CCN(c2nc(-c3ccccc3)nc3cc(Cl)ccc23)CC1`, the outcome was inactive.
For the compound `Cc1ccc(S(=O)(=O)N2CCN(c3nc(-c4cccs4)nc4[nH]cnc34)CC2)cc1`, the outcome was inactive.
With `CCCN1CCN(c2nc(-c3cccs3)nc3ccccc23)CC1`, the outcome was inactive.
Turning to `O=S(=O)(c1ccccc1)N1CCN(c2nc(-c3ccc(F)cc3)nc3cc(Cl)ccc23)CC1`, the result was inactive.
For `O=S(=O)(c1ccc(Cl)cc1)N1CCN(c2nc(-c3cccc(Br)c3)nc3ccccc23)CC1`, the outcome was inactive.
For `O=S(=O)(c1ccc(F)cc1)N1CCN(c2nc(-c3cccs3)nc3cc(Cl)ccc23)CC1`, the result was inactive.
In the case of `Cc1ccc(S(=O)(=O)N2CCN(c3nc(-c4ccc(F)cc4)nc4cc(Cl)ccc34)CC2)cc1`, the outcome was inactive.

The next assay has as its system T1, Lysosomal acid glucosylceramidase (Homo sapiens), P04062 [N409S].
T1 sequence (whole entry): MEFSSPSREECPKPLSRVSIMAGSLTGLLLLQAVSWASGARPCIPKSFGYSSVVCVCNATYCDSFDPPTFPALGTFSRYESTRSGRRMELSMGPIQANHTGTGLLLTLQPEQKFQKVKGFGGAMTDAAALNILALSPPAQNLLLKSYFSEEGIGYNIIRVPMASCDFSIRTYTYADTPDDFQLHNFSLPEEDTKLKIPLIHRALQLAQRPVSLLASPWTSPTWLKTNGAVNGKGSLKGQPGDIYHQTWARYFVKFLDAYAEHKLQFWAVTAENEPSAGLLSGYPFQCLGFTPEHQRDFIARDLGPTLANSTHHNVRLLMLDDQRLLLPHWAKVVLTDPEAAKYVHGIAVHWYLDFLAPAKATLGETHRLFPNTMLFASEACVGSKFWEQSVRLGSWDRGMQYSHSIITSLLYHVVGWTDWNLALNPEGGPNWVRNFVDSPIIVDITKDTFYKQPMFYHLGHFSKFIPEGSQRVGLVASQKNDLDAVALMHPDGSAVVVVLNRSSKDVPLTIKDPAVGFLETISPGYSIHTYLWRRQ
Put plainly: Activity at recombinant Gcase N370S mutant in human spleen homogenates assessed as hydrolysis of 4-MU-beta-D-glucose at 50 uM. Format: tissue-based. The gist of the method:
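Enzyme source: human spleen homogenate, 27 μg/well, in 50 mM citric acid/K2PO4 buffer pH 5 with 0.01% Tween20. Compound pin-transferred and preincubated 5 min at room temperature. Substrate 4MU-β-glc at 1 mM final, 45 min at 37 °C. Stopped with 1 M NaOH/1 M glycine pH 10. Fluorescence read at 365 nm excitation, 440 nm emission.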
`Cc1ccc(S(=O)(=O)N2CCC(c3nc(-c4cccs4)nc4ccccc34)CC2)cc1`: the outcome was inactive.
`Cc1ccc(S(=O)(=O)N2CCN(c3nc(C(N)=O)nc4ccccc34)CC2)cc1`: the result was inactive.
In the case of `CCN1CCN(c2nc(-c3cccs3)nc3ccccc23)CC1`, the result was inactive.
In the case of `Cc1ccc(S(=O)(=O)N2CCN(c3nc(-c4cncnc4)nc4ccccc34)CC2)cc1`, the outcome was inactive.
For `O=S(=O)(c1ccc(Cl)cc1)N1CCN(c2nc(-c3ccc(F)cc3)nc3cc(Cl)ccc23)CC1`, the outcome was inactive.
On the same count and under the same terms, the value for `Cc1ccc(S(=O)(=O)N2CCN(c3nc(-c4ncccn4)nc4ccccc34)CC2)cc1` was “inactive”.
For `O=S(=O)(c1ccc(F)cc1)N1CCN(c2nc(-c3ccccc3)nc3cc(Cl)ccc23)CC1`, the outcome was inactive.
On to `Cc1ccc(S(=O)(=O)N2CCN(c3nc(-c4cccs4)nc4[nH]cnc34)CC2)cc1`, for which the outcome was inactive.
Take `CCCN1CCN(c2nc(-c3cccs3)nc3ccccc23)CC1`: the result was inactive.
For the compound `O=S(=O)(c1ccccc1)N1CCN(c2nc(-c3ccc(F)cc3)nc3cc(Cl)ccc23)CC1`, the outcome was inactive.
In the case of `O=S(=O)(c1ccc(Cl)cc1)N1CCN(c2nc(-c3cccc(Br)c3)nc3ccccc23)CC1`, the outcome was inactive.
In the case of `O=S(=O)(c1ccc(F)cc1)N1CCN(c2nc(-c3cccs3)nc3cc(Cl)ccc23)CC1`, the outcome was inactive.
Turning to `Cc1ccc(S(=O)(=O)N2CCN(c3nc(-c4ccc(F)cc4)nc4cc(Cl)ccc34)CC2)cc1`, the result was inactive.
